The values below come from ChEMBL document CHEMBL1153453, “Schiff bases of 3-formylchromone as thymidine phosphorylase inhibitors” (Bioorg Med Chem, 2009).

Each structure is given as a SMILES string.

Sequence of Thymidine phosphorylase (P07650 whole entry): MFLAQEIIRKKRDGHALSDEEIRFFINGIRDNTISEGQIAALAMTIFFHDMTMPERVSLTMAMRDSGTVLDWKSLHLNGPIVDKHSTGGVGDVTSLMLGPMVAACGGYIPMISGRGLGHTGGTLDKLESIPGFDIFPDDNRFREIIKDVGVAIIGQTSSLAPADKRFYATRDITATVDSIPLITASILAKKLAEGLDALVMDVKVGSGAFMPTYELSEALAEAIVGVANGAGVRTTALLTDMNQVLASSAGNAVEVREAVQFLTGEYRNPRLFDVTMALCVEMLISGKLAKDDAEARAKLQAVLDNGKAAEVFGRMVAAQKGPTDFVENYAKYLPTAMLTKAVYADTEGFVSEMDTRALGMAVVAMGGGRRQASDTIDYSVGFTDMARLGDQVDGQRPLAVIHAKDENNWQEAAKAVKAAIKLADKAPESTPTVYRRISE

The first experiment addresses Thymidine phosphorylase (Escherichia coli K-12, UniProt P07650). The experiment in a line: Inhibition of Escherichia coli thymidine phosphorylase.
Conditions: not given; call rule not given here
An outline of the steps: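 E. coli thymidine phosphorylase, 0.05 or 0.002 U, in potassium phosphate buffer pH 7.4, preincubated with test compound 10 min at 25 °C. A 290 nm pre-read was then taken, substrate added (1.5 mM stock), and absorbance at 290 nm read after 10, 20 and 30 min. Increasing compound concentrations were tested in triplicate. IC50 was calculated from the inhibition data.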
Regarding `O=C(O)c1ccccc1/N=C/c1coc2ccccc2c1=O`, the IC50 entry was “Not Active”.

For the compound `Cc1cccc(C)c1/N=C/c1coc2ccccc2c1=O`, the concentration for half-maximal inhibition (IC50) entry was “Not Active”.

For the compound `O=c1c(/C=N/c2ccncc2)coc2ccccc12`, the IC50 result was “Not Active”.

Consider `COc1cccc(/N=C/c2coc3ccccc3c2=O)c1`, for which the half-maximal inhibitory concentration (IC50) entry is listed as “Not Active”.

For the compound `COc1cc([N+](=O)[O-])ccc1/N=C/c1coc2ccccc2c1=O`, the IC50 result is reported as “Not Active”.

As for `O=c1c(/C=N/c2cccnc2)coc2ccccc12`, the IC50 result was “Not Active”.

Turning to `Cc1ccc(/N=C/c2coc3ccccc3c2=O)cc1`, the half-maximal inhibitory concentration (IC50) result is on record as “Not Active”.

Take `CC(C)(C)NC(NC(C)(C)C)c1coc2ccccc2c1=O`: the IC50 entry is on record as “Not Active”.

The experiment is the same for the next values; noted with them: read-out: IC50.
Take `O=c1c(/C=N/C(CO)Cc2ccccc2)coc2ccccc12` (configuration not stated): the concentration for half-maximal inhibition (IC50) was found to be 473 µM.

`O=c1c(/C=N/CC/N=C/c2coc3ccccc3c2=O)coc2ccccc12`: the IC50 was determined as 150 µM.

For the compound `CCC(=O)N/N=C/c1coc2ccccc2c1=O`, the half-inhibitory concentration (IC50) was found to be 146 µM.

In the case of `Cc1cccc([N+](=O)[O-])c1/N=C/c1coc2ccccc2c1=O`, the IC50 came out at 480 µM.

Take `Cc1cccc(/N=C/c2coc3ccccc3c2=O)c1`: the IC50 was determined as 67.3 µM.

As to `O=C(c1ccccc1)c1cc(Cl)ccc1/N=C/c1coc2ccccc2c1=O`, the IC50 worked out at 75.9 µM.

Take `O=c1c(/C=N/c2ncccc2O)coc2ccccc12`: the IC50 is 340 µM.

On to `COc1cc(/N=C/c2coc3ccccc3c2=O)ccc1C`, for which the IC50 is 19.8 µM.

With `O=c1c(/C=N/c2ccc(Cl)cc2Cl)coc2ccccc12`, the concentration for half-maximal inhibition (IC50) came out at 40.3 µM.
